Laboratory results taken from ChEMBL document CHEMBL4665863 (Bioorg Med Chem, 2020).
In brackets after ≈: the same amount, converted by molar mass. Activity calls are given as the source filed them. No cut-off for these calls is given here.

What was measured:
Bacillus subtilis [1] = assay: Inhibition of ftsZ in Bacillus subtilis assessed as increase in enzyme polymerization kinetics at 10 ug/ml measured for 30 mins by microtiter plate-based light scattering assay; details: dose 10.0 µg/ml
Staphylococcus aureus [2] = assay: Bacteriostatic activity against Staphylococcus aureus clinical isolate assessed as ratio of MBC to MIC; type: functional
Staphylococcus aureus [3] = assay: Bacteriostatic activity against penicillin-resistant Staphylococcus aureus assessed as ratio of MBC to MIC; type: functional
Staphylococcus aureus [4] = assay: Bacteriostatic activity against methicillin-resistant Staphylococcus aureus ATCC43300 assessed as ratio of MBC to MIC; type: functional
Staphylococcus aureus [5] = assay: Bacteriostatic activity against Staphylococcus aureus ATCC25923 assessed as ratio of MBC to MIC; type: functional
Staphylococcus aureus [6] = assay: Bactericidal activity against Staphylococcus aureus clinical isolate assessed as reduction in number of colony forming units incubated for 24 hrs followed by re-plating and reincubation on tryptic soy agar plate for 24 hrs; type: functional
Staphylococcus aureus [7] = assay: Bactericidal activity against penicillin-resistant Staphylococcus aureus assessed as reduction in number of colony forming units incubated for 24 hrs followed by re-plating and reincubation on tryptic soy agar plate for 24 hrs; type: functional
Staphylococcus aureus [8] = assay: Bactericidal activity against methicillin-resistant Staphylococcus aureus ATCC43300 assessed as reduction in number of colony forming units incubated for 24 hrs followed by re-plating and reincubation on tryptic soy agar plate for 24 hrs; type: functional
Staphylococcus aureus [9] = assay: Bactericidal activity against Staphylococcus aureus ATCC25923 assessed as reduction in number of colony forming units incubated for 24 hrs followed by re-plating and reincubation on tryptic soy agar plate for 24 hrs; type: functional
Staphylococcus aureus [10] = assay: Antibacterial activity against Staphylococcus aureus clinical isolate incubated for 24 hrs by CLSI-based broth microdilution method; type: functional
Staphylococcus aureus [11] = assay: Antibacterial activity against Staphylococcus aureus ATCC25923 incubated for 24 hrs by CLSI-based broth microdilution method; type: functional
Staphylococcus aureus [12] = assay: Antibacterial activity against methicillin-resistant Staphylococcus aureus ATCC43300 incubated for 24 hrs by CLSI-based broth microdilution method; type: functional
Pseudomonas aeruginosa = assay: Antibacterial activity against Pseudomonas aeruginosa ATCC27853 incubated for 24 hrs by CLSI-based broth microdilution method; type: functional
Escherichia coli = assay: Antibacterial activity against Escherichia coli ATCC25922 incubated for 24 hrs by CLSI-based broth microdilution method; type: functional; details: ATCC 25922
Staphylococcus aureus [13] = assay: Antibacterial activity against penicillin-resistant Staphylococcus aureus incubated for 24 hrs by CLSI-based broth microdilution method; type: functional
Bacillus pumilus = assay: Antibacterial activity against Bacillus pumilus CMCC63202 incubated for 24 hrs by CLSI-based broth microdilution method; type: functional
Bacillus subtilis [14] = assay: Antibacterial activity against Bacillus subtilis ATCC9372 incubated for 24 hrs by CLSI-based broth microdilution method; type: functional
Bacillus subtilis [15] = assay: Inhibition of ftsZ in Bacillus subtilis assessed as increase in enzyme polymerization kinetics at 5 ug/ml measured for 30 mins by microtiter plate-based light scattering assay; details: dose 5.0 µg/ml
In short: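 Purified recombinant B. subtilis FtsZ was used. Polymerization was followed as light scattering in microtiter plates, read as time-dependent absorbance at 340 nm at several compound concentrations. Vehicle, CIP and LIN served as controls.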

O=C(O)c1cn(C2CC2)c2cc(N3CCNCC3)c(F)cc2c1=O
inhibition (Bacillus subtilis [1]): inactive

CC[C@H]1OC(=O)[C@H](C)[C@@H](O[C@H]2C[C@@](C)(OC)[C@@H](O)[C@H](C)O2)[C@H](C)[C@@H](O[C@@H]2O[C@H](C)C[C@H](N(C)C)[C@H]2O)[C@](C)(OC)C[C@@H](C)C(=O)[C@H](C)[C@@H](O)[C@]1(C)O [CLARITHROMYCIN]
Ratio (Staphylococcus aureus [2]): inactive | Ratio (Staphylococcus aureus [3]): inactive | Ratio (Staphylococcus aureus [4]): inactive | Ratio (Staphylococcus aureus [5]): 32 | MBC (Staphylococcus aureus [6]): inactive | MBC (Staphylococcus aureus [7]): inactive | MBC (Staphylococcus aureus [8]): inactive | MBC (Staphylococcus aureus [9]): 4 µg/mL (≈ 5.35 µM) | MIC (Staphylococcus aureus [10]): > 64 µg/mL | MIC (Staphylococcus aureus [11]): 0.125 µg/mL (≈ 0.167 µM) | MIC (Staphylococcus aureus [12]): > 64 µg/mL

CC(C)(C)c1ccc(C2=NOC(COc3ccc(F)c(C(N)=O)c3F)C2)cc1 (configuration not stated)
MIC (Pseudomonas aeruginosa): > 64 µg/mL | MIC (Escherichia coli): > 64 µg/mL | MIC (Staphylococcus aureus [10]): 4 µg/mL (≈ 10.3 µM) | MIC (Staphylococcus aureus [13]): 4 µg/mL (≈ 10.3 µM) | MIC (Bacillus pumilus): ≤ 0.125 µg/mL | MIC (Staphylococcus aureus [11]): 4 µg/mL (≈ 10.3 µM) | MIC (Staphylococcus aureus [12]): 2 µg/mL (≈ 5.15 µM) | MIC (Bacillus subtilis [14]): 0.25 µg/mL (≈ 0.644 µM)

CCCCc1ccc(C2=NO[C@@H](COc3ccc(F)c(C(N)=O)c3F)C2)cc1
FtsZ polymerization increase (active/inactive call) (Bacillus subtilis [15]): Active | MIC (Pseudomonas aeruginosa): > 64 µg/mL | MIC (Escherichia coli): > 64 µg/mL | MIC (Staphylococcus aureus [10]): 2 µg/mL (≈ 5.15 µM) | MIC (Staphylococcus aureus [13]): 1 µg/mL (≈ 2.57 µM) | MIC (Bacillus pumilus): 0.5 µg/mL (≈ 1.29 µM) | MIC (Staphylococcus aureus [11]): 4 µg/mL (≈ 10.3 µM) | MIC (Staphylococcus aureus [12]): 2 µg/mL (≈ 5.15 µM) | MIC (Bacillus subtilis [14]): 0.25 µg/mL (≈ 0.644 µM)

NC(=O)c1c(F)ccc(OCC2=NOC(c3ccc(Cl)cc3Cl)C2)c1F (configuration not stated)
MIC (Pseudomonas aeruginosa): > 64 µg/mL | MIC (Escherichia coli): > 64 µg/mL | MIC (Staphylococcus aureus [10]): 16 µg/mL (≈ 39.9 µM) | MIC (Staphylococcus aureus [13]): 32 µg/mL (≈ 79.8 µM) | MIC (Bacillus pumilus): 0.5 µg/mL (≈ 1.25 µM) | MIC (Staphylococcus aureus [11]): 32 µg/mL (≈ 79.8 µM) | MIC (Staphylococcus aureus [12]): 16 µg/mL (≈ 39.9 µM) | MIC (Bacillus subtilis [14]): 2 µg/mL (≈ 4.99 µM)

CCCCc1ccc(C2CC(COc3ccc(F)c(C(N)=O)c3F)=NO2)cc1 (configuration not stated)
MIC (Pseudomonas aeruginosa): > 64 µg/mL | MIC (Escherichia coli): > 64 µg/mL | MIC (Staphylococcus aureus [13]): 4 µg/mL (≈ 10.3 µM) | MIC (Bacillus pumilus): 0.5 µg/mL (≈ 1.29 µM) | MIC (Staphylococcus aureus [11]): 8 µg/mL (≈ 20.6 µM) | MIC (Staphylococcus aureus [12]): 4 µg/mL (≈ 10.3 µM) | MIC (Bacillus subtilis [14]): ≤ 0.125 µg/mL

CCOc1ccccc1C1CC(COc2ccc(F)c(C(N)=O)c2F)=NO1 (configuration not stated)
MIC (Pseudomonas aeruginosa): > 64 µg/mL | MIC (Escherichia coli): > 64 µg/mL | MIC (Staphylococcus aureus [13]): > 64 µg/mL | MIC (Bacillus pumilus): > 64 µg/mL | MIC (Staphylococcus aureus [11]): > 64 µg/mL | MIC (Staphylococcus aureus [12]): > 64 µg/mL | MIC (Bacillus subtilis [14]): > 64 µg/mL

NC(=O)c1c(F)ccc(OCC2=NOC(c3ccccc3Cl)C2)c1F (configuration not stated)
MIC (Pseudomonas aeruginosa): > 64 µg/mL | MIC (Escherichia coli): > 64 µg/mL | MIC (Staphylococcus aureus [13]): > 64 µg/mL | MIC (Bacillus pumilus): 32 µg/mL (≈ 87.3 µM) | MIC (Staphylococcus aureus [11]): > 64 µg/mL | MIC (Staphylococcus aureus [12]): > 64 µg/mL | MIC (Bacillus subtilis [14]): 16 µg/mL (≈ 43.6 µM)

CCCOc1ccc(C2=NOC(COc3ccc(F)c(C(N)=O)c3F)C2)cc1 (configuration not stated)
MIC (Pseudomonas aeruginosa): > 64 µg/mL | MIC (Escherichia coli): > 64 µg/mL | MIC (Staphylococcus aureus [13]): > 64 µg/mL | MIC (Bacillus pumilus): 4 µg/mL (≈ 10.2 µM) | MIC (Staphylococcus aureus [11]): > 64 µg/mL | MIC (Staphylococcus aureus [12]): > 64 µg/mL | MIC (Bacillus subtilis [14]): 4 µg/mL (≈ 10.2 µM)

NC(=O)c1c(F)ccc(OCC2CC(c3ccc4c(c3)OCO4)=NO2)c1F (configuration not stated)
MIC (Pseudomonas aeruginosa): > 64 µg/mL | MIC (Escherichia coli): > 64 µg/mL | MIC (Staphylococcus aureus [13]): 64 µg/mL (≈ 170 µM) | MIC (Bacillus pumilus): 16 µg/mL (≈ 42.5 µM) | MIC (Staphylococcus aureus [11]): 64 µg/mL (≈ 170 µM) | MIC (Staphylococcus aureus [12]): 64 µg/mL (≈ 170 µM) | MIC (Bacillus subtilis [14]): 16 µg/mL (≈ 42.5 µM)
